Assay results from ChEMBL document CHEMBL1123612, “Studies on histamine H2 receptor antagonists. 2. Synthesis and pharmacological activities of N-sulfamoyl and N-sulfonyl amidine derivatives” (1987).

Assays:
Canis familiaris [1] = test: (§1) Reduction in gastric acid secretion under histamine[160 ug/(kg h)] stimulation in anesthetized dogs after intravenous administration; assay type: functional; conditions: Canis lupus familiaris, Stomach
Procedure, shortened: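 Fasted (24 h) mongrel dogs, 8-10 kg, anesthetized with iv pentobarbital (30 mg/kg). Gastric juice acidity titrated with 0.05 N NaOH. Percent inhibition per dose taken from predrug acid output versus minimum output, usually reached within 45 min of dosing. ED50 read from semilog plot of inhibition against dose; two to four dogs per compound.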

[2] = target: Histamine H2 receptor (Cavia porcellus) (UniProt P47747); test: Histamine H2 receptor antagonist activity (chronotropic response to histamine) in guinea pig right atrium; assay type: functional, tissue-based; conditions: Cardiac atrium
Procedure, shortened: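 Spontaneously beating atrium; rate recorded via force-displacement transducer. Test compound added 10 min before histamine (5 × 10⁻⁶ M), three to four concentrations per compound. Percent inhibition of the histamine-induced rate increase plotted against log concentration; 50% inhibitory dose read from the dose-response curve (means ± SE).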

Canis familiaris [3] = test: as §1; conditions: Canis lupus familiaris, Stomach

Histamine H2 receptor (Cavia porcellus), sequence (P47747 whole entry): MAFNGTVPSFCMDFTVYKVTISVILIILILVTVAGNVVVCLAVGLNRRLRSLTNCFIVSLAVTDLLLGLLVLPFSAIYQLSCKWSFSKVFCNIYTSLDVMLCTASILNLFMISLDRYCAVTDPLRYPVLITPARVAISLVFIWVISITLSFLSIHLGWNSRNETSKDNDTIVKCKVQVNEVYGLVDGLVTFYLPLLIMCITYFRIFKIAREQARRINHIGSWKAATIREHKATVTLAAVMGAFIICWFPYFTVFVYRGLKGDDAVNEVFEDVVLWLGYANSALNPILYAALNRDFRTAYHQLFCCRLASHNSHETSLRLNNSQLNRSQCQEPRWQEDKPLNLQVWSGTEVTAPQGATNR

SMILES	ED50 (Canis familiaris [1])	ED50 [2]	ED50 (Canis familiaris [3])
N=C(N)Nc1nc(CSCCC(=N)NS(=O)(=O)c2ccccc2)cs1	0.0568 mg/kg	700 nM	
CN(C)S(=O)(=O)NC(=N)CCSCc1csc(N=C(N)N)n1.O=C(O)/C=C\C(=O)O	0.277 mg/kg	1400 nM	
N=C(N)Nc1nc(CCCCC(=N)NS(=O)(=O)c2ccc(N)cc2)cs1	0.0101 mg/kg	350 nM	
N=C(N)Nc1nc(CSCCC(=N)NNS(=O)(=O)c2ccccc2)cs1		8300 nM	
NC(N)=Nc1nc(CSCC/C(N)=N/S(N)(=O)=O)cs1 [FAMOTIDINE]	0.0087 mg/kg	270 nM	
N=C(N)Nc1nc(CSCCC(=N)NS(N)(=O)=O)no1		> 100000 nM	
N=C(N)Nc1nc(CSCCC(=N)NS(=O)(=O)NCc2ccccc2)cs1	0.0396 mg/kg	1100 nM	
N=C(N)Nc1nc(CCCCC(=N)NS(N)(=O)=O)cs1	0.0089 mg/kg	230 nM	
N=C(N)Nc1nc(CCCCC(=N)NS(=O)(=O)c2ccccc2)cs1	0.0194 mg/kg	580 nM	
N=C(N)Nc1nc(CCCCC(=N)NNS(=O)(=O)c2ccccc2)cs1		23000 nM	
N=C(CCSCc1ccccn1)NS(N)(=O)=O		> 100000 nM	
C/N=C(\N)Nc1nc(CSCCC(=N)NS(N)(=O)=O)cs1	0.0518 mg/kg	480 nM	
CCCNS(=O)(=O)NC(=N)CCCCc1csc(N=C(N)N)n1	0.0266 mg/kg	560 nM	
Cc1[nH]cnc1CSCCC(=N)NS(N)(=O)=O		> 100000 nM	
CN(C)Cc1ccc(CSCCC(=N)NS(N)(=O)=O)o1		17000 nM	
N=C(CCCOc1cccc(CN2CCCCC2)c1)NS(N)(=O)=O		1400 nM	
N=C(N)Nc1nc(CSCCC(=N)NS(=O)(=O)c2ccc(N)cc2)cs1	0.03 mg/kg	450 nM	
CNS(=O)(=O)NC(=N)CCSCc1csc(N=C(N)N)n1	0.0366 mg/kg	860 nM	
N=C(N)Nc1nc(C[S+]([O-])CCC(=N)NS(N)(=O)=O)cs1 (configuration not stated)		73000 nM	
CCS(=O)(=O)NC(=N)CCCCc1csc(N=C(N)N)n1	0.0244 mg/kg	600 nM	
CN(C)Nc1nc(CSCCC(=N)NS(N)(=O)=O)cs1		> 100000 nM	
CN/C(=N\CCSCc1nc[nH]c1C)NC#N [CIMETIDINE]		2700 nM	0.33 mg/kg
CS(=O)(=O)NC(=N)CCSCc1csc(N=C(N)N)n1		510 nM	
N=C(N)Nc1nc(CCCCC(=N)NS(=O)(=O)NC2CCCCC2)cs1		1300 nM	
